The values below come from ChEMBL document CHEMBL3526002, “Tissue distribution and identification of radioactivity components at elimination phase after oral administration of [¹⁴C]CS-1036, an α-amylase inhibitor, to rats” (Drug Metab Dispos, 2013).

A short description of data set [1]: Systemic absorption of acarbose estimated from drug excretion in human urine. The format is ADME. Also on record: dosed compound name acarbose.
Data set [2] in a line: Drug uptake in albino F344/DuCrlCrlj rat assessed as radioactivity in palmitic acid in adipose tissue homogenates at 10 mg/kg, po administered for 4 days by LC-MS/MS spectra analysis. Particulars: in vivo, 96 h; call rule not given here.
A short description of data set [3]: Drug uptake in albino F344/DuCrlCrlj rat assessed as radioactivity in oleic acid in adipose tissue homogenates at 10 mg/kg, po administered for 4 days by LC-MS/MS spectra analysis. Particulars: in vivo, 96 h.
The test system of data set [4] is Plasma. Briefly: Drug level in albino F344/DuCrlCrlj rat plasma treated with [14C]CS-1036 at 10 mg/kg, po after 8 to 72 hrs by liquid scintillation counting. Also noted: dose 10 mg/kg, dosed compound name [14C]CS-1036, route oral. It is filed as ADME, organism-based. Conditions: in vivo.
Data set [5] concerns Plasma. Briefly: Drug metabolism in albino F344/DuCrlCrlj rat plasma protein treated with at 10 mg/kg, po of [14C]CS-1036 administered for 5 days by liquid scintillation counting. It is filed as ADME, organism-based. Also noted: dose 10 mg/kg, dosed compound name [14C]CS-1036, route oral. Particulars: in vivo, 120 h. In short, it runs like this: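 Male F344/DuCrlCrlj rats (n = 3) received oral [14C]CS-1036 at 10 mg/kg/day for 5 days at 24-h intervals, with food freely available. Plasma was taken from the abdominal aorta 24 h after the fifth dose and pooled. It was precipitated with acetonitrile, and the pellets were washed with 0.4 M TCA, 80% methanol and 30% ether/ethanol until washes were below twice background. Pellets were HCl-hydrolysed, and recovered radioactivity was counted by LSC.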

For a further data set, the system named is Rattus norvegicus. Briefly: Half life in po dosed rat dosed and assessed as 1,4-dideoxy-1,4-imino-D-arabinitol level (M1). The format is ADME, organism-based. Also on record: dosed compound name M1. Conditions: in vivo.
For the next data set, the system named is Intestine. Briefly: Drug metabolism in po dosed rat in intestinal flora treated with [14C]CS-1036 by liquid scintillation counting. Conditions: in vivo. Also noted: dosed compound name [14C]CS-1036. The format is ADME, organism-based.
Data set [6] can be described thus: Drug excretion in po dosed rat urine dosed as [14C]CS-1036 assessed as 1,4-dideoxy-1,4-imino-D-arabinitol (M1) level up to 24 hrs. It is filed as ADME, organism-based. Also on record: dosed compound name [14C]CS-1036. Conditions: in vivo.
The test system of data set [7] is Plasma. Briefly: Drug uptake in albino F344/DuCrlCrlj rat assessed as radioactivity in aspartic acid in plasma protein at 10 mg/kg, po administered for 5 days by accelerator mass spectrometry analysis. The format is ADME, organism-based. Also noted: dose 10 mg/kg, dosed compound name [14C]CS-1036, route oral. Particulars: in vivo, 120 h. The essentials: (§1)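 Rats were dosed orally with [14C]CS-1036 at 10 mg/kg/day for 5 days. Pooled plasma protein was washed and HCl-hydrolysed, then PTC-derivatized. It was separated by HPLC (40°C, gradient, UV 254 nm) and fractionated every 6 s over 0–15 min. Fraction 14C was measured by AMS after subtracting matching control-plasma fractions. Peaks were assigned by retention time against amino acid standards, and each fraction was expressed as % of injected radioactivity.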

For data set [8], the system named is Plasma. The experiment in a line: Drug uptake in albino F344/DuCrlCrlj rat assessed as radioactivity in glutamic acid in plasma protein at 10 mg/kg, po administered for 5 days by accelerator mass spectrometry analysis. Also noted: dose 10 mg/kg, dosed compound name [14C]CS-1036, route oral. It is filed as ADME, organism-based. Conditions: in vivo, 120 h. The essentials:
as §1

Regarding `C[C@H]1O[C@H](O[C@H]2[C@H](O)[C@@H](O)[C@@H](O[C@H]3[C@H](O)[C@@H](O)C(O)O[C@@H]3CO)O[C@@H]2CO)[C@H](O)[C@@H](O)[C@@H]1N[C@H]1C=C(CO)[C@@H](O)[C@H](O)[C@H]1O` (stereo not given in full) [ACARBOSE], the Fa in [1] was 1.7%.

`CCCCCCCCCCCCCCCC(=O)O` [PALMITIC ACID]: the Compound recovery result in data set [2] is recorded as “Active”.

For the molecule `CCCCCCCC/C=C\CCCCCCCC(=O)O` [OLEIC ACID], the Compound recovery result in data set [3] was “Active”.

For the molecule `OC[C@H]1NC[C@@H](O)[C@@H]1O`, the Drug metabolism entry in the data set on Plasma [4], with Plasma [5] and in the data set with Intestine was “metabolite_detected” in each case. The t1/2 in the data set on Rattus norvegicus is 48 min. For the same molecule, the Compound recovery in data set [6] came out at 5.3%.

For the molecule `N[C@@H](CC(=O)O)C(=O)O` [ASPARTIC ACID], the Compound recovery with Plasma [7] is 18.5%.

Turning to `N[C@@H](CCC(=O)O)C(=O)O` [GLUTAMIC ACID], the Compound recovery in the data set on Plasma [8] worked out at 36.5%.
